Laboratory results as given in ChEMBL document CHEMBL1123896 (J Med Chem, 1987).

Tests used:
[1] = Apparent lipophilicity (log kw) at pH 7.5; assay type: physicochemical; conditions: buffer
Procedure, shortened: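 Measured at pH 7.5 by RP-HPLC. Capacity factors were extrapolated to 0% methanol, and the resulting log kw was taken as apparent lipophilicity. Values that could not be measured were estimated from derived fragmental values.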

D(2) dopamine receptor = D(2) dopamine receptor (Rattus norvegicus, UniProt P61169); assay: Binding affinity for dopamine receptor D2 was evaluated by the ability to displace [3H]spiperone
[2] = target: Sigma non-opioid intracellular receptor 1 (Rattus norvegicus, UniProt Q9R0C9); assay: Binding affinity against sigma receptor
[3] = Selectivity pIC50 (sigma)-pIC50(D2)
[4] = target: D(2) dopamine receptor (Rattus norvegicus) (UniProt P61169); assay: Eudisimic index was determined for the compound against Dopamine receptor D2
Procedure, shortened: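 Eudismic index is the log of the eutomer/distomer affinity ratio, calculated as pIC50(eutomer) − pIC50(distomer) for each enantiomer pair. The pIC50 values come from displacement of specific [3H]spiperone binding at the dopamine D2 receptor.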

[5] = target: Sigma non-opioid intracellular receptor 1 (Rattus norvegicus) (UniProt Q9R0C9); assay: Eudisimic index was determined for the compound against sigma receptor
Procedure, shortened: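 Eudismic index is the log of the eutomer/distomer affinity ratio, calculated as pIC50(eutomer) − pIC50(distomer) for each enantiomer pair, using σ-receptor binding pIC50 values.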

[6] = target: D(2) dopamine receptor (Rattus norvegicus) (UniProt P61169)

Sequence of Sigma non-opioid intracellular receptor 1 (Rattus norvegicus) (Q9R0C9 whole entry): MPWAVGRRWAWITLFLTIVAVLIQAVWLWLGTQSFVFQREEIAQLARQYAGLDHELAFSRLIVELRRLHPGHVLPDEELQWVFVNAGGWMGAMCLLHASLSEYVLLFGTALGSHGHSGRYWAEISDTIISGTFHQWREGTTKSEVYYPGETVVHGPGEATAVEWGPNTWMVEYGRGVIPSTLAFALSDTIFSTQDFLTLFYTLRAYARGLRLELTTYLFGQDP
Sequence of D(2) dopamine receptor (Rattus norvegicus) (P61169 whole entry): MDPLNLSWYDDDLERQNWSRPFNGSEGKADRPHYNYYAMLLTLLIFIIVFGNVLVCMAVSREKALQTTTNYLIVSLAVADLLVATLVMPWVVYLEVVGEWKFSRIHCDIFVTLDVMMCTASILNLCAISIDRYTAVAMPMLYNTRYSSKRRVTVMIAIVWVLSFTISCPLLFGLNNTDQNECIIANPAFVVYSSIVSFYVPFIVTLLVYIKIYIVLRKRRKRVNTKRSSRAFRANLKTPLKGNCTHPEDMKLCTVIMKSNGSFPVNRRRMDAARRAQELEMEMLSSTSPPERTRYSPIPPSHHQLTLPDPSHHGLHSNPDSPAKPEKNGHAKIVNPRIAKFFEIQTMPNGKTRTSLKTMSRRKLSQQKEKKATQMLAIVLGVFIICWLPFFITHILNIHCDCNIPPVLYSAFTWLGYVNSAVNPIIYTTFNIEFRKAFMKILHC
Sequence of Sigma non-opioid intracellular receptor 1 (Q9R0C9 whole entry): as the sequence (Q9R0C9 whole entry) above
Sequence of D(2) dopamine receptor (P61169 whole entry): as the sequence (P61169 whole entry) above

Compound | Log kw [1] | Selectivity [3] | EI [4] | EI [5] | also measured
CN1CCC[C@@H](c2cccc(O)c2)C1 | 0.94 | 0.01 | – | – | IC50 (D(2) dopamine receptor): 1950 nM; IC50 [2]: 1910 nM
Oc1cccc([C@@H]2CCCN(CCc3ccccc3)C2)c1 | 2.27 | 0.44 | – | – | –
CCN1CCC[C@H](c2cccc(O)c2)C1 | 0.84 | – | – | – | –
CCCN1CCC[C@@H](c2cccc(O)c2)C1 [PRECLAMOL] | 1.05 | – | – | – | –
CCCCN1CCC[C@@H](c2cccc(O)c2)C1 | 1.41 | 0.95 | – | – | –
Oc1cccc([C@@H]2CCCNC2)c1 | 0.41 | -0.95 | – | – | –
CN1CCC[C@H](c2cccc(O)c2)C1 | 0.96 | – | 0.32 | 0.71 | –
CC(C)N1CCC[C@@H](c2cccc(O)c2)C1 | 0.84 | 0.23 | – | – | –
Oc1cccc([C@H]2CCCNC2)c1 | 0.41 | -1.02 | 0.6 | 0.53 | –
CCCCN1CCC[C@H](c2cccc(O)c2)C1 | 1.41 | – | 0.99 | 0.54 | –
CCN1CCC[C@@H](c2cccc(O)c2)C1 | 0.84 | – | – | – | –
CCCN1CCC[C@H](c2cccc(O)c2)C1 | 1.05 | – | 0.61 | 0.71 | –
Oc1cccc([C@H]2CCCN(CCc3ccccc3)C2)c1 | 2.27 | – | 1.45 | 0.3 | –
CC(C)N1CCC[C@H](c2cccc(O)c2)C1 | 0.84 | – | 1.53 | – | EI [6]: 0.07
